According to ChEMBL document CHEMBL2086260, “Cytotoxic prenylated acetophenone dimers from Acronychia pedunculata” (J Nat Prod, 2012):

Columns and labels:
[1] = system: DU-145; assay: Cytotoxicity against human DU145 cells after 48 hrs by […]; type: functional, cell-based; conditions: for IC50: DU-145, 48 h
In short: (§1)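 Cells from ATCC, grown in RPMI 1640 with 10% heat-inactivated FBS and 1% penicillin/streptomycin. Seeded at 5000 cells/well and incubated overnight, then exposed to graded compound concentrations or DMSO vehicle for 48 h. Viability was read by MTS reagent absorbance at 490 nm and normalized to vehicle. Each experiment was run in triplicate or quadruplicate; values are means ± SD.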

[2] = system: A2058; assay: Cytotoxicity against human A2058 cells after 48 hrs by […]; type: functional, cell-based; conditions: for IC50: A2058, 48 h; in short: as §1
[3] = system: NHDF; assay: Cytotoxicity against human NHDF cells after 48 hrs by […]; type: cell-based; conditions: for IC50: Homo sapiens, NHDF; for inhibition (INH): human, nhdf
In short: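 Normal human dermal fibroblasts were grown in DMEM with 10% FBS. Seeded at 5000 cells/well and incubated overnight, then exposed to compounds or DMSO vehicle for 48 h. Viability was read by MTS absorbance at 490 nm and normalized to vehicle. Each experiment was run in triplicate or quadruplicate.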

Question: `COc1c(CC=C(C)C)c(O)c(C(CC(C)C)c2c(O)c(C(C)=O)c(O)c3c2OC(C(C)(C)O)C3)c(O)c1C(C)=O` (stereo not given) [ACROFOLIONE A] was tested. Which inhibition [1] did it give?
Answer: The inhibition was “Dose-dependent effect”.

Question: What about the IC50 [1] of the same molecule?
Answer: The IC50 was greater than 5 µM.

Question: What about the inhibition [2] of the same molecule?
Answer: The inhibition was “Dose-dependent effect”.

Question: What about the IC50 [2] of the same molecule?
Answer: The IC50 was 4.2 µM.

Question: And the IC50 [3]?
Answer: Its IC50 is greater than 5 µM.

Question: And the “inhibition (INH)” value [3]?
Answer: Its value is “Dose-dependent effect”.

Question: `CNC(=O)c1cc(Oc2ccc(NC(=O)Nc3ccc(Cl)c(C(F)(F)F)c3)cc2)ccn1` [SORAFENIB] was tested. Which IC50 [1] did it give?
Answer: The IC50 was 5.1 µM.

Question: What about the IC50 [2] of the same molecule?
Answer: Its IC50 is 3.8 µM.

Question: `COc1c(CC=C(C)C)c(O)c([C@H](CC(C)C)c2c(O)c(CC=C(C)C)c(O)c(C(C)=O)c2O)c(O)c1C(C)=O` [ACROVESTONE] was tested. Which inhibition [1] did it give?
Answer: Its inhibition is “Dose-dependent effect”.

Question: What about the IC50 [1] of the same molecule?
Answer: The IC50 was 0.93 µM.

Question: And the inhibition [2]?
Answer: The inhibition was “Dose-dependent effect”.

Question: And the IC50 [2]?
Answer: The IC50 was 0.38 µM.

Question: And the IC50 [3]?
Answer: The IC50 was greater than 5 µM.

Question: What about the “inhibition (INH)” value [3] of the same molecule?
Answer: The value was “Dose-dependent effect”.

Question: For `C=C(C)C(O)Cc1c(O)c(C(C)=O)c(O)c(C(CC(C)C)c2c(O)c(CC=C(C)C)c(OC)c(C(C)=O)c2O)c1O` (stereo not given) [ACROVESTENOL], which inhibition [1] is on record?
Answer: Its inhibition is “Dose-dependent effect”.

Question: And the IC50 [1]?
Answer: Its IC50 is 2.7 µM.

Question: And the inhibition [2]?
Answer: Its inhibition is “Dose-dependent effect”.

Question: What about the IC50 [2] of the same molecule?
Answer: The IC50 was 2.8 µM.

Question: And the IC50 [3]?
Answer: The IC50 was greater than 5 µM.

Question: And the “inhibition (INH)” value [3]?
Answer: The value was “Dose-dependent effect”.
